Drawing on PubChem BioAssay AID624020 (Broad Institute, 2012), this text covers activity change, negative = inhibition and AC35 for 39 compounds.

Calls of active or inactive are those of the source.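 Rule for the calls: active = fitted curve reaching 35% inhibition at both 405 and 600 nm absorbance, in duplicate, within twice the top valid dose; inactive = the rest, including signal rising instead of falling.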 Where only a bound is given, the exact number is not on record here.

Test [1] in a line: P. aeruginosa growth delay under iron chelation, dose response, pyoverdine/PvdQ inhibitor project, absorbance 405 nm, dry powder, set 3 (AID 624020). Conditions: P. aeruginosa growth + EDDHA, pyoverdine absorbance 405 nm; at 50 µM (top of the series). A digest of the protocol: (§1)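 Assay system: P. aeruginosa ATCC 15692; quantity: final bacterial OD600 0.0000005; buffer or medium: succinate M9 medium, pH 7.0, with 2 µM iron chelator EDDHA; technique: absorbance at 405 nm reflecting pyoverdine production; timing: Bacteria-compound culture for 24–30 h at 37 °C, humidified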

Test [2] relates to P. aeruginosa growth + EDDHA, pyoverdine absorbance 405 nm. The test is described as above. In a few lines:
as §1

`N#CC(c1ccc(Cl)cc1)c1ccc(C(F)(F)F)c(Cl)n1` (centres undefined): the activity change, negative = inhibition in test [1] was -1.44% (inactive).

With `N#Cc1cccc(C(C#N)c2ccc(Cl)cc2)n1` (centres undefined), the activity change, negative = inhibition in test [1] was 3.83% (inactive). As to `N#Cc1cccc(C(C#N)c2ccccc2OC(F)(F)F)n1` (centres undefined), in test [1], the activity change, negative = inhibition was 4.22% (inactive). With `N#Cc1ccc(C(C#N)c2ccc(Cl)cc2Cl)nc1` (centres undefined), in test [1], the activity change, negative = inhibition was 4.54% (inactive). In the case of `N#CC(c1ccc(C(F)(F)F)c(Cl)n1)c1ccc(Cl)cc1Cl` (centres undefined), the AC35 in test [2] was > 50 µM (inactive). In the case of `Cc1ccc(C(C#N)c2ccc(Cl)cc2)nc1` (centres undefined), the activity change, negative = inhibition in test [1] was 7.58% (inactive).

For the compound `CCCCC(C#N)c1ccc(F)cc1` (centres undefined), the activity change, negative = inhibition in test [1] was 8.04% (inactive). As to `N#CC(c1cccc(C(F)(F)F)n1)c1ccccc1OC(F)(F)F` (centres undefined), the activity change, negative = inhibition in test [1] was 7.17% (inactive). Turning to `CCCCC(C#N)c1ccc(Cl)cc1F` (centres undefined), the activity change, negative = inhibition in test [1] was 15.6% (inactive). On the same count and under the same terms, then `N#Cc1cccc(C(C#N)c2ccc(Cl)cc2F)n1` (centres undefined), with 7.99% (inactive); and `N#CC(c1ccc(C(F)(F)F)cc1)c1cccc(Cl)n1` (centres undefined), with 17.5% (inactive). As to `N#CC(c1cccc(C(F)(F)F)n1)c1ccc(Cl)cc1F` (centres undefined), the activity change, negative = inhibition in test [1] is -4.42% (inactive). As to `N#CC(c1ccc(Cl)cc1Cl)c1ncccc1Cl` (centres undefined), the activity change, negative = inhibition in test [1] is 13% (inactive). In the case of `N#CC(c1ccc(C(F)(F)F)cc1)c1ccc(C(F)(F)F)c(Cl)n1` (centres undefined), in test [1], the activity change, negative = inhibition is 20.8% (inactive).

As to `CCCCC(C#N)c1ccc(C(F)(F)F)cc1` (centres undefined), in test [1], the activity change, negative = inhibition is 16.2% (inactive). For the compound `CC(C)CC(C#N)c1ccc(Cl)cc1` (centres undefined), the activity change, negative = inhibition in test [1] is 3.56% (inactive). With `Cc1ccc(C(C#N)c2ccc(Cl)cc2)nc1C#N` (centres undefined), in test [1], the activity change, negative = inhibition is 5.29% (inactive). Take `N#CC(c1ccc(F)cc1)c1cccc(C(F)(F)F)n1` (centres undefined): in test [2], the AC35 is 44.8 µM. As to `CCCC(C#N)c1ccc(Cl)cc1` (centres undefined), the activity change, negative = inhibition in test [1] was -9% (inactive).

Take `N#CC(CC1CC1)c1ccc(Cl)cc1` (centres undefined): the activity change, negative = inhibition in test [1] is 3.25% (inactive). The same measure, in the same setting: then `N#Cc1cccc(C(C#N)c2ccc(Cl)cc2Cl)n1` (centres undefined), with -0.74% (inactive); and `CCCCC(C#N)c1ccccc1OC(F)(F)F` (centres undefined), with -1.21% (inactive). Take `CCCCC(C#N)c1ccc(Cl)cc1` (centres undefined): the activity change, negative = inhibition in test [1] was -10.7% (inactive). On to `CC(C#N)(c1ccc(Cl)cc1)c1ccc(C(F)(F)F)cn1` (centres undefined), for which the activity change, negative = inhibition in test [1] was 9.6% (inactive). In the case of `CCCCC(C#N)c1ccc(Cl)cc1Cl` (centres undefined), the activity change, negative = inhibition in test [1] was 14.9% (inactive).

With `N#CC(c1ccc(Cl)cc1)c1ccc(C(F)(F)F)cn1` (centres undefined), in test [1], the activity change, negative = inhibition was 8.01% (inactive). For `N#CC(c1ccc(Cl)cc1)c1cccc(C(F)(F)F)n1` (centres undefined), in test [2], the AC35 was 16.8 µM. On to `N#CC(c1cccc(Cl)n1)c1ccccc1OC(F)(F)F` (centres undefined), for which the activity change, negative = inhibition in test [1] was -0.322% (inactive). For `Cc1ccc(C(C#N)c2ccc(F)cc2)nc1C#N` (centres undefined), in test [1], the activity change, negative = inhibition was 4.87% (inactive). With `N#CC(c1cccc(Cl)n1)c1ccc(Cl)cc1Cl` (centres undefined), the activity change, negative = inhibition in test [1] is 0.286% (inactive). For the compound `COc1cccc(C(C#N)c2ccc(F)cc2)n1` (centres undefined), the activity change, negative = inhibition in test [1] is 9.45% (inactive).

On to `N#CC(c1ccc(Cl)cc1)c1ccc(Cl)cn1` (centres undefined), for which the activity change, negative = inhibition in test [1] is -3.9% (inactive). In the case of `N#CC(c1ccc(C(F)(F)F)c(Cl)n1)c1ccccc1OC(F)(F)F` (centres undefined), the activity change, negative = inhibition in test [1] is -1.95% (inactive). Consider `N#CC(c1ccc(C(F)(F)F)c(Cl)n1)c1ccc(Cl)cc1F` (centres undefined), for which the activity change, negative = inhibition in test [1] was 2.37% (inactive). As to `N#CC(c1ccc(Cl)cc1)c1cccc(Cl)n1` (centres undefined), in test [2], the AC35 is 33.5 µM. For `N#Cc1ccc(C(C#N)c2ccc(Cl)cc2)nc1` (centres undefined), the activity change, negative = inhibition in test [1] is 5.84% (inactive). Consider `Cc1cccc(C(C#N)c2ccc(Cl)cc2)n1` (centres undefined), for which the activity change, negative = inhibition in test [1] was 14% (inactive). Consider `N#CC(c1ccc(C(F)(F)F)cc1)c1cccc(C(F)(F)F)n1` (centres undefined), for which the activity change, negative = inhibition in test [1] is 20.5% (inactive). Take `Cc1ccc(C(C#N)c2ccccc2OC(F)(F)F)nc1C#N` (centres undefined): in test [1], the activity change, negative = inhibition is 9.74% (inactive).
